Assay outcomes as filed in PubChem.
MEKK3 PB1 HTS – MEKK3-MEK5 PB1 interaction, increase or decrease; 290,000 tested, 1.4% active; Q99759; binding response (% of control), % at 10 µM; bead-based flow cytometry, Alexa488-MEK5 binding to MEKK3; actives lie on both sides; 0 = blocked by unlabeled MEK5, 100 = vehicle;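 active = binding response more than 3 SD above or below the average of its plate-row segment, actives on both sides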;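 also: Alexa488 bead fluorescence after subtracting the streptavidin-only scavenger bead signal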
MEKK2wt PB1 HTS – raises or lowers MEK5 binding to wildtype human MEKK2 PB1 domain; binding response (% of control), % at 10 µM; AID 1531; bead flow cytometry, Alexa488-MEK5 binding to MEKK2 WT; actives lie on both sides; 290,000 tested, 1.1% active; in the data active = binding response below about 67% or above about 130%
UBC13 inh – blocks human UBC13 polyubiquitin chain formation; P61088; TR-FRET; inhibition, % at 20 µM; 330,000 tested, 0.47% active; AID 485273; in the data active = inhibition above about 45%, passing the limit was not always enough
Target sequence (P61088 whole entry, looked up): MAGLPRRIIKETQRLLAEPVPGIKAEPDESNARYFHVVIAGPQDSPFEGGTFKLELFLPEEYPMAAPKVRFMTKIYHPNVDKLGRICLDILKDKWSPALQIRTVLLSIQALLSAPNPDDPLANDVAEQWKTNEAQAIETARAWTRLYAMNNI
PREPL inhibitor – inhibits the human prolyl oligopeptidase-like enzyme. 320,000 tested, 0.68% active. Q4J6C6. recombinant PREPL, fluorescence polarization activity-based probe. AID 2751. inhibition, % at 5.96 µM; in the data active = inhibition above about 43%;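 also: 0% = enzyme with DMSO and 100% = wells lacking enzyme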
Apaf-1 inh – inhibitors of human Apaf-1 apoptosome; reconstituted apoptosome caspase-3 activity, DEVD-Rh110 fluorescence; inhibition, % at 20 µM; 330,000 tested, 0.71% active; O14727; active = inhibition of at least 40% at 20 µM;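 also: plate controls were DMSO wells for no effect and DEVD-CHO caspase inhibitor wells for full effect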
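Medium: Hepes buffer, pH 7.5 / System: biochemical Apaf-1 apoptosome reconstitution / Measured by: Rh110 fluorescence, excitation 480 nm, emission 540 nm / Times: compound with Apaf-1, dATP, procaspase-3 30 min, then 50 min reaction, room temperature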
MEKK2 mut-MEK5 – signal of MEK5 binding to mutant human MEKK2 PB1 domain; percent response, % at 10 µM; AID 1530; 290,000 tested, 0.35% active; bead flow cytometry, Alexa488-MEK5 binding to MEKK2 mutant; in the data active = percent response above about 24%, passing the limit was not always enough
Apaf-1 inh conf2 – confirmation of Apaf-1 inhibitors | shares compounds with Apaf-1 inh | reconstituted apoptosome, caspase-3 DEVD-Rh110 fluorescence | inhibition, % at 20 µM | 1,800 tested, 25% active | AID 504614;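 active = mean inhibition of at least 40% at 20 µM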;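 also: plate controls were DMSO wells for no effect and DEVD-CHO caspase inhibitor control wells for full effect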
Rh110 interf inh – Rh110 signal interference in Apaf-1 inhibitor counter-screen | 1,800 tested, under 10 active | shares compounds with Apaf-1 inh | activation (fluorescence interference), % at 20 µM | Rh110 fluorescence interference, quenched caspase reaction | AID 504615;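 active = signal rise of 40% or more at 20 µM, treated as a fluorescence artifact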
Apaf1 inh interf – shows fluorescence interference in the Apaf-1 inhibitor assay format. shares compounds with Apaf-1 inh. fluorescence interference counterscreen, Apaf-1 assay format. IC50, µM. 460 tested, under 10 active. AID 588538; call rule not given here
Numbers without * were called inactive; nt = no result given. An excerpt weighted towards active compounds, which were near 3.1% of everything screened.

SMILES	MEKK3 PB1 HTS	MEKK2wt PB1 HTS	UBC13 inh	PREPL inhibitor	Apaf-1 inh	MEKK2 mut-MEK5	Apaf-1 inh conf2	Rh110 interf inh	others
COc1ccc(C(CNC(=O)Cc2ccccc2Cl)N2CCCCC2)cc1 (centres undefined)	100	99	4	-8	0	-4	nt	nt
CCC(COC(=O)c1ccccc1)Oc1cc(NCc2ccccc2)c2ncn(C(C)C)c2c1 (centres undefined)	nt	nt	11	37	69*	nt	26	10
O=C(COc1ccc2ccc(=O)oc2c1)Nc1ccc(N2CCCCC2)cc1	nt	nt	35	41	47*	nt	14	9
Cc1cccc(NC2=C(NC(=O)c3ccccc3)C(=O)c3ccccc3C2=O)c1	100	105	-138	15	73*	-1	58*	11	Apaf1 inh interf=>100
C=CCC[C@@H](Cc1ccc(F)cc1)C(=O)OC[C@@H](NC(=O)[C@H](CC=C)CC(=O)NCCO)C(C)(C)C	nt	nt	5	42	15	nt	nt	nt
CCc1ccccc1NC(=O)CCNS(=O)(=O)c1cc(Br)cnc1N	103	104	11	-2	49*	2	12	9
Cc1ccc(OCC(=O)N(Cc2nnc(-c3ccccc3Cl)o2)C2CC2)cc1C	nt	nt	4	1	56*	nt	49*	9	Apaf1 inh interf=>100
COc1ccc(CC(=O)NNc2ncnc3c2cnn3-c2ccc(C)cc2)cc1	96	95	-9	-10	7	0	nt	nt
O=C(Nc1ccc(-c2nc3ccc(NC(=O)c4cccs4)cc3[nH]2)cc1)c1cccs1	84	86	41	11	69*	-10	90*	7	Apaf1 inh interf=>100
FC(F)(F)c1cccc(Cc2noc(CN3CCC(c4ccncc4)CC3)n2)c1	97	98	1	8	1	-4	nt	nt
COc1cc(NCc2ccccc2)c2ncn(Cc3ccccc3)c2c1	nt	nt	6	20	50*	nt	28	4
CC(=O)Oc1ccc(/C=C2/C(=O)N(c3ccccc3)N=C2C)cc1	113	112	-58	12	91*	16	12	-2
Cc1sc2ncnc(N3CCC(C(=O)N(C)CC(=O)Nc4ccccc4Cl)CC3)c2c1C	108	114	22	-3	60*	8	35	1
CCCCn1c(N)c(N(CC(C)C)C(=O)c2cc(-c3ccncc3)nc3ccccc23)c(=O)[nH]c1=O	nt	nt	-4	0	-2	nt	nt	nt
CCn1c(=O)c2cc(C(=O)N(C)CC(OC)OC)sc2c2ccccc21	95	103	13	1	7	3	nt	nt
COc1ccc(-c2ccc3sc4ccccc4c(=O)c3c2)cn1	111	107	6	2	16	5	nt	nt
Cc1cc(C)n2nc(-c3ccccc3)cc2n1	86	74	3	7	10	-14	nt	nt
COc1ccc(-c2ccc(C(c3c(C)[nH][nH]c3=O)c3c(C)[nH][nH]c3=O)o2)c([N+](=O)[O-])c1	87	90	-59	nt	75*	-2	19	-1
C[C@@H](C(=O)OCC(=O)c1ccccc1)N1C(=O)C2CCCCC2C1=O (some centres undefined)	nt	nt	4	1	-10	nt	nt	nt
CC/C(=N/Nc1ccccc1C)c1cnnc(SC)n1	92	94	-16	2	41*	-3	2	-8
O=C1NC(c2cccc(Br)c2)=N/C1=C\c1ccco1	123	100	-7	12	8	-1	nt	nt
CSc1nncc(/C(C)=N\Nc2ccccc2)n1	nt	nt	-18	8	70*	nt	8	-7
COc1ccc(-c2cc3c(nn2)-c2ccccc2C3=O)cc1	99	96	-20	13	77*	-3	13	4
